Experimental data: ChEMBL document CHEMBL1155674, “New isomalabaricane triterpenes from the marine sponge Stelletta globostellata that induce morphological changes in rat fibroblasts” (J Nat Prod, 2000)
Activity calls are given as the source filed them. The calls are words filed in the database; no cut-off is given here.

Experiments:
P388 [1] = experiment: Cytotoxicity against mouse P388 cells by MTT assay; assay type: functional
3Y1 cell line = experiment: Induction of morphological changes in rat 3Y1 cells assessed as lost pseudopodia at 0.2 uM before washing; assay type: functional, cell-based
Outline: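 3Y1 B clone 1-6 fibroblasts, kept subconfluent in DMEM/10% fetal calf serum at 37 °C under 5% CO2, were seeded at 2 × 10⁴ cells/mL and incubated 24 h. Samples in MeOH were added. Morphology was checked by phase-contrast microscopy at 1, 5 and 24 h and on day 5. Some cultures were washed with fresh medium to test reversibility.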

Escherichia coli = experiment: Antimicrobial activity against Escherichia coli at 100 ug/disk; assay type: functional, organism-based
Staphylococcus aureus = experiment: Antimicrobial activity against Staphylococcus aureus at 100 ug/disk; assay type: functional, organism-based
[2] = Cytotoxicity against rat 3Y1 cells after 72 hrs by MTT assay; assay type: cell-based
Outline: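 3Y1 rat embryonic fibroblasts (B clone 1-6) in DMEM with 10% fetal calf serum were seeded at 300 cells/well and incubated 24 h. Samples were added, then plates were held 72 h at 37 °C. MTT (5 mg/mL in Ca/Mg-free PBS) was added for 4 h, formazan was dissolved in DMSO, and absorbance was read at 540 nm to give GI50.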

Bacillus subtilis = experiment: Antimicrobial activity against Bacillus subtilis at 100 ug/disk; assay type: functional, organism-based
Pseudomonas aeruginosa = experiment: Antimicrobial activity against Pseudomonas aeruginosa at 100 ug/disk; assay type: functional, organism-based
[3] = Induction of cell death in rat 3Y1 cells at 0.2 uM after 5 days after washing; assay type: cell-based; details: 3y1, 120 h
Candida albicans = experiment: Antimicrobial activity against Candida albicans at 100 ug/disk; assay type: functional, organism-based
Umbelopsis ramanniana = experiment: Antimicrobial activity against Mortierella ramanniana at 100 ug/disk; assay type: functional, organism-based
Penicillium chrysogenum = experiment: Antimicrobial activity against Penicillium chrysogenum at 100 ug/disk; assay type: functional, organism-based
[4] = Induction of cell death in rat 3Y1 cells at 0.2 uM after 5 days without washing; details: 3y1, 120 h
P388 [5] = experiment: Cytotoxicity against mouse P388 cells at 18 uM by MTT assay; assay type: functional, cell-based
[6] = Cytotoxicity against rat 3Y1 cells at 18 uM after 72 hrs by MTT assay; assay type: cell-based; details: 3y1, 72 h

SMILES	GI50 (P388 [1]) [nM]	Activity (3Y1 cell line)	Activity (Escherichia coli)	Activity (Staphylococcus aureus)	GI50 at 72 h [2] [nM]	Activity (Bacillus subtilis)	Activity (Pseudomonas aeruginosa)	Activity [3]	Activity (Candida albicans)	Activity (Umbelopsis ramanniana)	Activity (Penicillium chrysogenum)	Activity [4]	Activity (P388 [5])	Activity [6]
CC(=O)O[C@@H](CC=C(C)C)/C(C)=C/C=C/C(C)=C1\C(=O)C[C@H]2[C@@]3(C)CC[C@@H](OC(C)=O)[C@](C)(CO)[C@@H]3CC[C@]12C	160	Active	inactive	inactive	52	inactive	inactive	Active	inactive	inactive	inactive			
CC(C)=CCC/C(C)=C/C=C/C(C)=C1\C(=O)C[C@H]2[C@@]3(C)CC[C@H](O)[C@](C)(CO)[C@@H]3CC[C@]12C	190	Active	inactive	inactive	60	inactive	inactive		inactive	inactive	inactive	Active		
CC(=O)O[C@H]1CC[C@@]2(C)[C@@H](CC[C@]3(C)/C(=C(C)/C=C/C=C(\C)[C@@H](O)CC=C(C)C)C(=O)C[C@@H]23)C1(C)C [STELLIFERIN A]	21	Active	inactive	inactive	34	inactive	inactive		inactive	inactive	inactive	Active		
CC(C)=CCC/C(C)=C/C=C/C(C)=C1\C(=O)C[C@H]2[C@@]3(C)CC[C@H](O)C(C)(C)[C@@H]3CC[C@]12C [STELLIFERIN D]	24	Active	inactive	inactive	18	inactive	inactive		inactive	inactive	inactive	Active		
CC(=O)O[C@H]1C[C@H]2[C@@]3(C)CC[C@H](OC(C)=O)C(C)(C)[C@@H]3CC[C@]2(C)/C1=C(C)/C=C/C=C(\C)[C@H](CC=C(C)C)OC(C)=O	1600				1300									
CC(=O)O[C@@H]1CC[C@@]2(C)[C@@H](CC[C@]3(C)/C(=C(\C)C(=O)/C=C/C(C)=C/C=C/C(C)(C)O)C(=O)C[C@@H]23)[C@@]1(C)C(=O)[O-].[Na+] [GLOBOSTELLATIC ACID A]													Not toxic	Non-toxic
COc1cccc2c1C(=O)c1c(O)c3c(c(O)c1C2=O)C[C@@](O)(C(=O)CO)C[C@@H]3O[C@H]1C[C@H](N)[C@H](O)[C@H](C)O1 [DOXORUBICIN]	12				3.8									
CC(=O)O[C@@H]1CC[C@@]2(C)[C@@H](CC[C@]3(C)/C(=C(C)/C=C/C=C(\C)[C@@H](O)CC=C(C)C)C(=O)C[C@@H]23)[C@@]1(C)CO	180	Active	inactive	inactive	46	inactive	inactive	Active	inactive	inactive	inactive			
